# Measurements from different studies.
# Lines come from different studies, so protocols differ.
# Matrix: plasma
Structure (SMILES),species,route,dose,setting,AUC(0-t) [ng·h/mL]
CN1CCC[C@H](CN2c3ccccc3Sc3ccccc32)C1.Cl,mouse,intraperitoneal,32 mg/kg,single dose,6920
COc1ccc(C(O)COc2ccc(-c3csc(-c4ccc(OCC(O)c5ccc(OC)c(OC)c5)cc4)n3)cc2)cc1OC (centres unmarked),C57BL/6 mouse,intravenous,3 mg/kg,,4700
CCc1cc(C(=O)NC)c2nccc(N3CCc4c(cc(Cn5ccnc5)cc4-c4cn(C)nc4C(F)(F)F)C3=O)c2c1,male CD-1 mouse,oral,150 mg/kg,,527000
C=CC(=O)N1CC2CC(n3nc(-c4ccc(C(=O)Nc5ccccn5)cc4)c4c(N)ncnc43)CC2C1 (centres unmarked),SCID mouse,oral,3 mg/kg,,588
Cc1nc(-c2cnc(NC(C)C)n(C)c2=O)ccc1Oc1ccnc(-c2cnn(C)c2)c1,female mouse,oral,15 mg/kg,single dose,113000
CC[C@H](C)[C@@H]1NC(=O)[C@@](C)(NC(=O)[C@H](CCCNC(=N)N)NC(=O)[C@H](CC(C)C)NC(=O)[C@@H](NC(=O)[C@H](CCC(N)=O)NC(=O)[C@H](CC(C)C)NC(C)=O)[C@@H](C)O)CCCC=CCCC[C@@](C)(C(=O)N[C@@H](CC(C)C)C(=O)N[C@@H](Cc2ccc3ccccc3c2)C(N)=O)NC(=O)[C@H](CCCNC(=N)N)NC(=O)[C@H](CCC(N)=O)NC1=O,male BALB/c mouse,intravenous,15 mg/kg,,260000
CCc1cc(OC)c2nccc(N3CCc4c(cc(Cn5ccnc5)cc4-c4cn(C)nc4C(F)(F)F)C3=O)c2c1,male CD-1 mouse,oral,50 mg/kg,,106000
CS(=O)(=O)CCNCc1ccc(-c2ccc3ncnc(Nc4ccc(OCc5cccc(F)c5)c(Cl)c4)c3c2)o1,nude mouse,oral,50 mg/kg,single dose,34100
